Assay outcomes: PubChem BioAssay, several laboratories
A selection: hits, their analogues and other compounds. The true share with any hit is near 2.9%.
SENP8 block-1 – SENP8 protease inhibitors, primary screen, biochemical, luminescence. Sentrin-specific protease 8 (Homo sapiens), Q96LD8. purified SENP8, Z-RLRGG-aminoluciferin cleavage. inhibition, % at 10 µM. actives 1.2% (n = 330,000); in the data active means inhibition above about 50%
SENP8 block-2 – human SENP8 protease inhibitors, primary screen, biochemical, fluorescence, Nedd8 protein substrate, uHTS; Sentrin-specific protease 8 (Homo sapiens), Q96LD8; recombinant SENP8; inhibition, % at 20 µM; actives 0.64% (n = 360,000); in the data active means inhibition mostly above about 40%, no sharp cut-off; inactive means mostly below about 27%
SENP6 inh – SENP6 protease inhibitors, primary screen, biochemical, luminescence, uHTS; Sentrin-specific protease 6 (Homo sapiens), Q9GZR1; Recombinant SENP6 catalytic domain, aminoluciferin luminescence; inhibition, % at 10 µM; actives 1.8% (n = 330,000); AID 2599, 2010;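 active means inhibition above about 50% at the single tested dose, limit read from the data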;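 further: plate controls were DMSO wells with enzyme for no effect and DMSO wells lacking enzyme for full effect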
Target sequence (Q9GZR1 628-1112 limits assumed): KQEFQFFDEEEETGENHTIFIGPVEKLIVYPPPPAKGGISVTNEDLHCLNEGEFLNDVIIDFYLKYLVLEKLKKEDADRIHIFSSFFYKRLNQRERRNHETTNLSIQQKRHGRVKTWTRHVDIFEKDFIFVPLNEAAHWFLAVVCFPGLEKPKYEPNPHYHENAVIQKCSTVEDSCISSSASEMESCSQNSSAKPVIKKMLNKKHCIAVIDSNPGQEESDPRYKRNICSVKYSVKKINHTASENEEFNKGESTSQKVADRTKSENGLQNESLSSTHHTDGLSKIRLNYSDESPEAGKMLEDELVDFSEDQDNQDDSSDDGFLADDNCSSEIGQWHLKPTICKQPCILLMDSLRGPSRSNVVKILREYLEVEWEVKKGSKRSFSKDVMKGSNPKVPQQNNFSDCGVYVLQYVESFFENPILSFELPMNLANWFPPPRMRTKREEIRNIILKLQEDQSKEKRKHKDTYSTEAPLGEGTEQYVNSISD
HSP90 refold inh – HSP90 inhibitors, primary screen, cell lysate, luminescence. inhibition, % at 5.6 µM. actives 0.91% (n = 290,000). Rabbit reticulocyte lysate, luciferase refolding luminescence, 3 h;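 active means inhibition above the screen-wide mean plus 3 SD, computed separately per campaign, cut at about 16% in these data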;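 further: 0% = DMSO wells and 100% = 60 µM geldanamycin wells; inhibitors lower the luminescence because luciferase stays unfolded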
SENP7 inh – SENP7 protease inhibitors, primary screen, biochemical, luminescence, uHTS. AID 434973, 2010. recombinant SENP7, Z-RLRGG-aminoluciferin luminescence, 40 min. actives 1.5% (n = 330,000). Sentrin-specific protease 7 (Homo sapiens), Q9BQF6. inhibition, % at 5 µM;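 active means inhibition above about 50% at the single test dose, limit read from the data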;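 further: plate controls were DMSO with enzyme for no effect and no enzyme buffer wells for full effect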
SENP1 FRET inh – human SENP1 catalytic domain inhibitors, primary screen, biochemical, FRET, uHTS; recombinant SENP1 catalytic domain, CyPet-SUMO1-YPet FRET cleavage; inhibition, % at 10 µM; Sentrin-specific protease 1 (Homo sapiens), Q9P0U3; AID 624204, 2012; actives 0.21% (n = 360,000);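 active means inhibition at least 30% at 10 µM, raw YFP signal under a set limit, fluorescence ratio 0.5 to 1.5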;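 further: 0% = enzyme with DMSO and 100% = no enzyme wells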
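material = recombinant human SENP1 catalytic domain, His6-tagged | quantity = 20 pM enzyme | reagent = 25 nM SUMO1 FRET substrate | compound dosing = 10 µM single point, 0.5% DMSO | timing = 50 min enzyme reaction, room temperature, light-protected | detection = FRET, CFP and YFP emission | control set = no-enzyme low, enzyme-DMSO high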
SENP8 conf – SENP8 protease inhibitors, retest, confirmation, biochemical, luminescence, single concentration | actives 40% (n = 6,200) | shares compounds with SENP7 inh | Recombinant SENP8, Z-RLRGG-aminoluciferin luminescence, 60 min | inhibition, % at 12.5 µM;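 active means mean inhibition across replicates above about 50%, limit read from the data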
SENP6 conf – SENP6 protease inhibitors, confirmation, biochemical, luminescence, single concentration; shares compounds with SENP7 inh; recombinant SENP6, Z-RLRGG-aminoluciferin luminescence; inhibition, % at 12.5 µM; actives 58% (n = 6,200)
SENP7 confirm – SENP7 protease inhibitors, retest, confirmation, biochemical, luminescence, single concentration. shares compounds with SENP7 inh. recombinant SENP7, Z-RLRGG-aminoluciferin luminescence, 40 min. inhibition, % at 12.5 µM. actives 69% (n = 6,200). AID 488917, 2010
Casp3 select – caspase-3 protease inhibitors, confirmation, selectivity assay for SENP inhibitor project, biochemical, single concentration; shares compounds with SENP7 inh; purified caspase-3, Z-DEVD-aminoluciferin luminescence, 60 min; inhibition, % at 12.5 µM; actives 60% (n = 6,200); AID 488918, 2010;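 active means mean inhibition above about 50%, limit read from the data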;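 further: plate controls were enzyme with DMSO for no effect and wells without caspase-3 for full effect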
Luc interf – luminescence interference (SENP counter-screen); AID 488919; actives 39% (n = 6,200); inhibition, % at 12.5 µM; shares compounds with SENP7 inh; Pre-incubated SENP8/Z-RLRGG-aminoluciferin, luciferase luminescence interference;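 active means mean inhibition above about 50% when retested at one dose, limit read from the data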;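 further: plate controls were DMSO wells with completed reaction for no effect and substrate without enzyme for full effect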
* hit, by the source's call; i = inactive; x = no result shown.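 How the source made its calls, unless noted: active means mean inhibition above about 50% in the one-dose retest (limit read from the data); inactive means the rest.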

SMILES	SENP8 block-1	SENP8 block-2	SENP6 inh	HSP90 refold inh	SENP7 inh	SENP1 FRET inh	SENP8 conf	SENP6 conf	SENP7 confirm	Casp3 select	Luc interf
Oc1ccccc1C=NCCCCCCN=Cc1ccccc1O	59*	9	69*	0	-3	-7	15	30	38	31	10
O=C(O)c1cccc(NC(=S)NC(NC(=O)c2ccccc2[N+](=O)[O-])C(Cl)(Cl)Cl)c1 (stereo not drawn)	3	6	6	1	0	3	x	x	x	x	x
CC(C)C(NS(=O)(=O)c1ccccc1)C(=O)OCc1cc([N+](=O)[O-])cc2c1OCOC2 (stereo not drawn)	x	6	x	3	x	1	x	x	x	x	x
Cc1ccc(-n2cnc3cc(NCc4cccs4)ccc32)cc1	-5	-203	-2	15	2	-11	x	x	x	x	x
Cc1ccc(Sc2ncccc2N)cc1	20	-32	67*	x	25	-13	-25	-16	-12	-10	-4
CCCS/C(N)=N/N=C/c1cc(C)ccc1O	10	32	53*	0	11	3	20	17	59*	20	17
COc1ccc(Nc2nc(-c3ccncc3)nc3ccccc23)cc1	-3	-20	-38	0	-11	2	x	x	x	x	x
Fc1cccc(F)c1/C=C/c1ccc2ccccc2n1	40	-50	39	1	5	-5	x	x	x	x	x
CC1(C)CC(NC(=O)C2CCN(S(=O)(=O)c3ccc(Cl)c(C(F)(F)F)c3)CC2)CC(C)(C)N1	x	14	x	x	x	1	x	x	x	x	x
CS(=O)(=O)Nc1ccc(-c2cnc3cccnn23)cc1	x	i	x	x	x	-42	x	x	x	x	x
O=C(COC(=O)/C=C/c1cccc(Br)c1)NC1CCCC1	0	11	2	x	6	3	x	x	x	x	x
O=C(N/N=C/c1ccc(O)cc1)c1cccc(N/N=C/c2ccc(O)cc2)c1	15	-32	52*	12	22	-2	6	-11	25	25	32
COc1ccc(S(=O)(=O)N2CCN(c3nn(C)c(=O)n(C)c3=O)CC2)cc1	-1	0	-15	x	2	1	x	x	x	x	x
COc1cccc(NC(=O)c2cccc(Cl)c2)c1	77*	21	83*	x	77*	0	81*	79*	95*	83*	81*
O=c1c2ccccc2nnn1-c1ccccc1[N+](=O)[O-]	x	4	x	x	x	1	x	x	x	x	x
c1ccc(Nc2ncnc3c2oc2ccccc23)cc1	14	-383	52*	1	36	-1	10	7	56*	37	14
